Experimental data: ChEMBL document CHEMBL1123146, “Design, synthesis, and evaluation of omega-iodovinyl- and omega-iodoalkyl-substituted methyl-branched long-chain fatty acids” (J Med Chem, 1985)

What was measured:
Rattus norvegicus [1] = test: Concentration was measured in heart tissue of unfasted Fischer 344 rats administered intravenously after 4 hr (radiolabeled with [123I]-; assay type: ADME, organism-based; details: in vivo, iv
Rattus norvegicus [2] = test: Concentration was measured in mean heart/blood tissue of fasted Fischer 344 rats administered intravenously after 60 minute (radiolabeled with [123I]-; details: in vivo, iv, 1 h
Rattus norvegicus [3] = test: Concentration was measured in lungs tissue of unfasted Fischer 344 rats administered intravenously after 30 minute (radiolabeled with [123I]-; assay type: ADME, organism-based, Lung; details: in vivo, iv, 0.5 h
Rattus norvegicus [4] = test: Concentration was measured in thyroid tissue of unfasted Fischer 344 rats administered intravenously after 4 hr (radiolabeled with [125I]-; assay type: ADME, organism-based, Thyroid gland; details: in vivo, iv
Rattus norvegicus [5] = test: Concentration was measured in lungs tissue of unfasted Fischer 344 rats administered intravenously after 5 minute (radiolabeled with [125I]-; assay type: ADME, organism-based, Lung; details: in vivo, iv, 5 min
Method in brief: (§1)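 Female Fischer 344 rats, 10-12 weeks old, 170-200 g, with food and water ad libitum. The 125I-fatty acid was taken up in ethanol, added dropwise to stirred 6% BSA at ~40 °C (final ethanol 10%), filtered, and given as 0.5 mL via lateral tail vein under ether anesthesia. Rats were killed by cervical fracture; blood was taken by cardiac puncture. Organs were rinsed, blotted, weighed and gamma-counted against injectate standards to give %ID/g. Five rats per time point.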

Rattus norvegicus [6] = test: Concentration was measured in lungs tissue of unfasted Fischer 344 rats administered intravenously after 60 minute (radiolabeled with [125I]-; assay type: ADME, organism-based, Lung; details: in vivo, iv, 1 h; method in brief: as §1
Rattus norvegicus [7] = test: Concentration was measured in heart tissue of unfasted Fischer 344 rats, administered intravenous, after 5 minute (radiolabeled with [125I]-; assay type: ADME, organism-based; details: in vivo, 5 min; method in brief: as §1
Rattus norvegicus [8] = test: Concentration was measured in thyroid tissue of unfasted Fischer 344 rats administered intravenously after 5 minute (radiolabeled with [125I]-; assay type: ADME, organism-based, Thyroid gland; details: in vivo, iv, 5 min
Method in brief: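 Female Fischer 344 rats, 10–12 weeks old (170–200 g), with food and water ad libitum, five per time point. The radioiodinated fatty acid was dissolved in ethanol, added to 6% BSA at ~40 °C (final 10% ethanol), filtered, and injected into a lateral tail vein (0.5 mL) under ether anesthesia. Blood was taken by cardiac puncture; organs were rinsed, blotted, weighed and gamma-counted against injectate standards. Output is % injected dose/g.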

Rattus norvegicus [9] = test: Concentration was measured in kidney tissue of unfasted Fischer 344 rats administered intravenously after 30 minute (radiolabeled with [123I]-; assay type: ADME, organism-based; details: in vivo, iv, 0.5 h
Rattus norvegicus [10] = test: Concentration was measured in kidney tissue of unfasted Fischer 344 rats administered intravenously after 30 minute (radiolabeled with [125I]-; assay type: ADME, organism-based; details: in vivo, iv, 0.5 h; method in brief: as §1
Rattus norvegicus [11] = test: Concentration was measured in kidney tissue of unfasted Fischer 344 rats administered intravenously after 4 hr (radiolabeled with [125I]-; assay type: ADME, organism-based; details: in vivo, iv
Rattus norvegicus [12] = test: Concentration was measured in heart tissue of unfasted Fischer 344 rats administered intravenously after 30 minutes (radiolabeled with [125I]-; assay type: ADME, organism-based; details: in vivo, iv, 0.5 h; method in brief: as §1
Rattus norvegicus [13] = test: Concentration was measured in liver tissue of unfasted Fischer 344 rats administered intravenously after 4 hr (radiolabeled with [123I]-; assay type: ADME, organism-based; details: in vivo, iv
Rattus norvegicus [14] = test: Concentration was measured in blood tissue of unfasted Fischer 344 rats administered intravenously after 4 hr (radiolabeled with [125I]-; assay type: ADME, organism-based; details: in vivo, iv
Rattus norvegicus [15] = test: Concentration was measured in mean heart/blood tissue of fasted Fischer 344 rats administered intravenously after 60 minute (radiolabeled with [125I]-; details: in vivo, iv, 1 h
Rattus norvegicus [16] = test: Concentration was measured in lungs tissue of unfasted Fischer 344 rats administered intravenously after 60 minute (radiolabeled with [123I]-; assay type: ADME, organism-based, Lung; details: in vivo, iv, 1 h

Distribution (Rattus norvegicus [1]): 0.59% | Distribution (Rattus norvegicus [2]): 1.2% | Distribution (Rattus norvegicus [3]): 1.32% | Distribution (Rattus norvegicus [4]): 364% | Distribution (Rattus norvegicus [5]): 1.36% | Distribution (Rattus norvegicus [6]): 0.89% | Distribution (Rattus norvegicus [7]): 4.89% | Distribution (Rattus norvegicus [8]): 16.7% | Distribution (Rattus norvegicus [9]): 1.03% | Distribution (Rattus norvegicus [10]): 0.91% | Distribution (Rattus norvegicus [11]): 0.66% | Distribution (Rattus norvegicus [12]): 3.32% | Distribution (Rattus norvegicus [13]): 1.83% | Distribution (Rattus norvegicus [14]): 0.53% | Distribution (Rattus norvegicus [15]): 4.1% | Distribution (Rattus norvegicus [16]): 1.21%
Structure (SMILES): CC(CCCCCCCCCCCCCC/C=C/I)CC(=O)O.O=C(O)CCCCCCCCCCCCCCCC/C=C/I (stereo unspecified)
